In ChEMBL document CHEMBL1629696, “Identification of a novel transposon (Tn6072) and a truncated staphylococcal cassette chromosome mec element in methicillin-resistant Staphylococcus aureus ST239” (2010):
Values after ≈ are worked out from the molar mass of the structure shown.

Key:
Type in all cases: functional
Staphylococcus aureus [1] = experiment: Antimicrobial activity against methicillin-resistant Staphylococcus aureus 16689 by broth dilution method
Summary of the method: (§1)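 Oxacillin MIC by broth dilution per CLSI guidelines, on clinical MRSA isolates collected March 2004–June 2005 at a county hospital in Braşov, Romania. Bacterial suspensions were incubated 24 h at 37°C and growth was read as OD600. S. aureus MRSA252 and MSSA476 served as positive and negative controls.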

Staphylococcus aureus [2] = experiment: Antimicrobial activity against methicillin-resistant Staphylococcus aureus 16653 by broth dilution method; summary of the method: as §1
Staphylococcus aureus [3] = experiment: Antimicrobial activity against methicillin-resistant Staphylococcus aureus 16684 by broth dilution method; summary of the method: as §1
Staphylococcus aureus [4] = experiment: Antimicrobial activity against methicillin-resistant Staphylococcus aureus 16696 by broth dilution method; summary of the method: as §1
Staphylococcus aureus [5] = experiment: Antimicrobial activity against methicillin-resistant Staphylococcus aureus 16656 by broth dilution method; summary of the method: as §1
Staphylococcus aureus [6] = experiment: Antimicrobial activity against methicillin-resistant Staphylococcus aureus 16676 by broth dilution method; summary of the method: as §1
Staphylococcus aureus [7] = experiment: Antimicrobial activity against methicillin-resistant Staphylococcus aureus 16671 by broth dilution method; summary of the method: as §1
Staphylococcus aureus [8] = experiment: Antimicrobial activity against methicillin-resistant Staphylococcus aureus 16700 by broth dilution method; summary of the method: as §1
Staphylococcus aureus [9] = experiment: Antimicrobial activity against methicillin-resistant Staphylococcus aureus 16683 by broth dilution method; summary of the method: as §1
Staphylococcus aureus [10] = experiment: Antimicrobial activity against methicillin-resistant Staphylococcus aureus 16651 by broth dilution method; summary of the method: as §1
Staphylococcus aureus [11] = experiment: Antimicrobial activity against methicillin-resistant Staphylococcus aureus 16688 by broth dilution method; summary of the method: as §1
Staphylococcus aureus [12] = experiment: Antimicrobial activity against methicillin-resistant Staphylococcus aureus 85/2082 by broth dilution method
Staphylococcus aureus [13] = experiment: Antimicrobial activity against methicillin-resistant Staphylococcus aureus 16672 by broth dilution method; summary of the method: as §1
Staphylococcus aureus [14] = experiment: Antimicrobial activity against methicillin-resistant Staphylococcus aureus 16686 by broth dilution method; summary of the method: as §1
Staphylococcus aureus [15] = experiment: Antimicrobial activity against methicillin-resistant Staphylococcus aureus 16666 by broth dilution method; summary of the method: as §1
Staphylococcus aureus [16] = experiment: Antimicrobial activity against methicillin-resistant Staphylococcus aureus 16698 by broth dilution method; summary of the method: as §1
Staphylococcus aureus [17] = experiment: Antimicrobial activity against methicillin-resistant Staphylococcus aureus 16702 by broth dilution method; summary of the method: as §1
Staphylococcus aureus [18] = experiment: Antimicrobial activity against methicillin-resistant Staphylococcus aureus 16677 by broth dilution method; summary of the method: as §1
Staphylococcus aureus [19] = experiment: Antimicrobial activity against methicillin-resistant Staphylococcus aureus 16652 by broth dilution method; summary of the method: as §1
Staphylococcus aureus [20] = experiment: Antimicrobial activity against methicillin-resistant Staphylococcus aureus 16674 by broth dilution method; summary of the method: as §1
Staphylococcus aureus [21] = experiment: Antimicrobial activity against methicillin-resistant Staphylococcus aureus 16692 by broth dilution method; summary of the method: as §1
Staphylococcus aureus [22] = experiment: Antimicrobial activity against methicillin-resistant Staphylococcus aureus 16658 by broth dilution method; summary of the method: as §1
Staphylococcus aureus [23] = experiment: Antimicrobial activity against methicillin-resistant Staphylococcus aureus 16695 by broth dilution method; summary of the method: as §1
Staphylococcus aureus [24] = experiment: Antimicrobial activity against methicillin-resistant Staphylococcus aureus 16670 by broth dilution method; summary of the method: as §1
Staphylococcus aureus [25] = experiment: Antimicrobial activity against methicillin-resistant Staphylococcus aureus HDG2 by broth dilution method
Staphylococcus aureus [26] = experiment: Antimicrobial activity against methicillin-resistant Staphylococcus aureus 16646 by broth dilution method; summary of the method: as §1
Staphylococcus aureus [27] = experiment: Antimicrobial activity against methicillin-resistant Staphylococcus aureus 16691 by broth dilution method; summary of the method: as §1
Staphylococcus aureus [28] = experiment: Antimicrobial activity against methicillin-resistant Staphylococcus aureus 16687 by broth dilution method; summary of the method: as §1
Staphylococcus aureus [29] = experiment: Antimicrobial activity against methicillin-resistant Staphylococcus aureus 16699 by broth dilution method; summary of the method: as §1
Staphylococcus aureus [30] = experiment: Antimicrobial activity against methicillin-resistant Staphylococcus aureus 16678 by broth dilution method; summary of the method: as §1
Staphylococcus aureus [31] = experiment: Antimicrobial activity against methicillin-resistant Staphylococcus aureus 16704 by broth dilution method; summary of the method: as §1
Staphylococcus aureus [32] = experiment: Antimicrobial activity against methicillin-resistant Staphylococcus aureus 16645 by broth dilution method; summary of the method: as §1
Staphylococcus aureus [33] = experiment: Antimicrobial activity against methicillin-resistant Staphylococcus aureus 16680 by broth dilution method; summary of the method: as §1
Staphylococcus aureus [34] = experiment: Antimicrobial activity against methicillin-resistant Staphylococcus aureus 16708 by broth dilution method; summary of the method: as §1
Staphylococcus aureus [35] = experiment: Antimicrobial activity against methicillin-resistant Staphylococcus aureus 16703 by broth dilution method; summary of the method: as §1
Staphylococcus aureus [36] = experiment: Antimicrobial activity against methicillin-resistant Staphylococcus aureus 16679 by broth dilution method; summary of the method: as §1

## Cc1onc(-c2ccccc2)c1C(=O)N[C@@H]1C(=O)N2[C@@H]1SC(C)(C)[C@@H]2C(=O)O [OXACILLIN]
Staphylococcus aureus [1]
  MIC: 512 µg/mL (≈ 1280 µM)
Staphylococcus aureus [2]
  MIC: 512 µg/mL (≈ 1280 µM)
Staphylococcus aureus [3]
  MIC: 256 µg/mL (≈ 638 µM)
Staphylococcus aureus [4]
  MIC: 512 µg/mL (≈ 1280 µM)
Staphylococcus aureus [5]
  MIC: 512 µg/mL (≈ 1280 µM)
Staphylococcus aureus [6]
  MIC: 512 µg/mL (≈ 1280 µM)
Staphylococcus aureus [7]
  MIC: 512 µg/mL (≈ 1280 µM)
Staphylococcus aureus [8]
  MIC: 512 µg/mL (≈ 1280 µM)
Staphylococcus aureus [9]
  MIC: 256 µg/mL (≈ 638 µM)
Staphylococcus aureus [10]
  MIC: 512 µg/mL (≈ 1280 µM)
Staphylococcus aureus [11]
  MIC: 512 µg/mL (≈ 1280 µM)
Staphylococcus aureus [12]
  MIC: 16 µg/mL (≈ 39.9 µM)
Staphylococcus aureus [13]
  MIC: 8 µg/mL (≈ 19.9 µM)
Staphylococcus aureus [14]
  MIC: 512 µg/mL (≈ 1280 µM)
Staphylococcus aureus [15]
  MIC: 256 µg/mL (≈ 638 µM)
Staphylococcus aureus [16]
  MIC: 512 µg/mL (≈ 1280 µM)
Staphylococcus aureus [17]
  MIC: 512 µg/mL (≈ 1280 µM)
Staphylococcus aureus [18]
  MIC: 256 µg/mL (≈ 638 µM)
Staphylococcus aureus [19]
  MIC: 512 µg/mL (≈ 1280 µM)
Staphylococcus aureus [20]
  MIC: 256 µg/mL (≈ 638 µM)
Staphylococcus aureus [21]
  MIC: 256 µg/mL (≈ 638 µM)
Staphylococcus aureus [22]
  MIC: 256 µg/mL (≈ 638 µM)
Staphylococcus aureus [23]
  MIC: 512 µg/mL (≈ 1280 µM)
Staphylococcus aureus [24]
  MIC: 512 µg/mL (≈ 1280 µM)
Staphylococcus aureus [25]
  MIC: 64 µg/mL (≈ 159 µM)
Staphylococcus aureus [26]
  MIC: 512 µg/mL (≈ 1280 µM)
Staphylococcus aureus [27]
  MIC: 256 µg/mL (≈ 638 µM)
Staphylococcus aureus [28]
  MIC: 512 µg/mL (≈ 1280 µM)
Staphylococcus aureus [29]
  MIC: 256 µg/mL (≈ 638 µM)
Staphylococcus aureus [30]
  MIC: 256 µg/mL (≈ 638 µM)
Staphylococcus aureus [31]
  MIC: 512 µg/mL (≈ 1280 µM)
Staphylococcus aureus [32]
  MIC: > 512 µg/mL
Staphylococcus aureus [33]
  MIC: 512 µg/mL (≈ 1280 µM)
Staphylococcus aureus [34]
  MIC: 256 µg/mL (≈ 638 µM)
Staphylococcus aureus [35]
  MIC: 256 µg/mL (≈ 638 µM)
Staphylococcus aureus [36]
  MIC: 512 µg/mL (≈ 1280 µM)
